Legend:
Assay type in all cases: functional, cell-based
L1210 (PtR4) = assay: In vitro growth inhibition by the compound was determined in cisplatin-resistant murine L1210PtR4 cell lines; conditions: Mus musculus
Method in brief: (§1)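 Growth inhibition of murine leukemia lines (cisplatin-resistant variants and cisplatin-sensitive L1210S, P388S) followed a published procedure, read out as ID50. Values are mean ± SEM of 3 to 17 separate experiments, or averages of at least two experiments. Each experiment's value was the mean of duplicates.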

L1210 (DACH) = assay: In vitro growth inhibition by the compound was determined in cisplatin-resistant murine L1210DACH cell lines; conditions: Mus musculus; method in brief: as §1
P388/S = assay: In vitro growth inhibition by the compound was determined in cisplatin-sensitive murine P388S cell lines; conditions: Mus musculus; method in brief: as §1
NCI-H23 = assay: In vitro growth inhibition by the compound was determined in human H23 tumor cell lines
Method in brief: (§2)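 ID50 (µM) for growth inhibition of human tumor lines: HCT-8 colon adenocarcinoma and the H23, AH125 and H520 non-small cell lung carcinomas. Reported as mean ± SEM of at least four experiments, or as the average of at least two separate experiments.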

L1210 (DDP5) = assay: In vitro growth inhibition by the compound was determined in cisplatin-resistant murine L1210DDP5 cell lines; conditions: Mus musculus; method in brief: as §1
P388PtR4 = assay: In vitro growth inhibition by the compound was determined in cisplatin-resistant murine P388PtR4 cell lines; conditions: Mus musculus; method in brief: as §1
NCI-H520 = assay: In vitro growth inhibition by the compound was determined in human H520 tumor cell lines; method in brief: as §2
HCT-8 = assay: In vitro growth inhibition by the compound was determined in human HCT-8 tumor cell lines; method in brief: as §2
L1210 = assay: In vitro growth inhibition by the compound was determined in cisplatin-sensitive murine L1210S cell lines; conditions: Mus musculus; method in brief: as §1
AH125 cell line = assay: In vitro growth inhibition by the compound was determined in human AH125 tumor cell lines; method in brief: as §2

| Substance | ID50 (L1210 (PtR4)) [µM] | ID50 (L1210 (DACH)) [µM] | ID50 (P388/S) [µM] | ID50 (NCI-H23) [µM] | ID50 (L1210 (DDP5)) [µM] | ID50 (P388PtR4) [µM] | ID50 (NCI-H520) [µM] | ID50 (HCT-8) [µM] | ID50 (L1210) [µM] | ID50 (AH125 cell line) [µM] |
| --- | --- | --- | --- | --- | --- | --- | --- | --- | --- | --- |
| mu-(1,7-nanodiamine-N,N')bis-(cis-aminedichloroplatimum (II)) | 2.2 | 1.6 | 0.21 | 0.056 | 2.8 | 3.2 | 0.14 | 0.19 | 0.29 | 0.26 |
| mu-(1,5-pentanediamine-N,N')bis-(aminedioato(2-)-O,O'platimum (II)) | 13 | 9.49 | 2.06 | 1.48 | 17.2 | 16 | 1.83 | 4.42 | 3.83 | 3.68 |
| CISPLATIN | 19.1 | 2.1 | 0.7 | 0.31 | 16.1 | 23.3 | 0.47 | 1.3 | 0.92 | 0.7 |
| 0-Hexyl-1,3-diamine-platinum 2,2-dichloride | 0.19 | 9.5 | 0.21 |  | 0.38 | 2.26 |  |  | 0.21 |  |
| mu-(1,7-Heptanediamine-N,N')bis-(cis-aminedichloroplatimum (II)) | 0.73 | 0.5 | 0.14 | 0.03 | 1.23 | 0.91 |  | 0.1 | 0.22 | 0.12 |
| CI-973 | 5.4 | 3.6 | 0.22 | 3.9 | 8.6 | 3.7 | 3.9 | 4.2 | 1.4 |  |
